Measurements reported in paper PMC3824626 (Bioorganic & medicinal chemistry letters, 2013).
Entries after “also recorded” stand apart in the source; their conditions may differ.

How the values were obtained:
[1] = kinetic aqueous solubility; format: physicochemical; conditions: aqueous/DMSO solubility compared with other analogs
Procedure, shortened: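 Kinetic aqueous solubility in PBS buffer, pH 7.4. It was measured by chemiluminescent nitrogen detection (CLND) at an outside laboratory and in-house by UV-Vis detection.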

BLM helicase = BLM helicase (Homo sapiens, UniProt P54132); test: gel-based BLM DNA unwinding assay; format: biochemical; conditions: for IC50 (BLM): gel-based BLM DNA unwinding assay
[2] = system: sister chromatid exchanges; conditions: cited from earlier work
BLM-positive cells = conditions: cited from earlier work
WRN = WRN (Homo sapiens, UniProt Q14191); test: gel-based DNA unwinding assay, WRN; format: biochemical; conditions: from gel-based IC50 values
BLM ATPase activity = BLM ATPase activity (Homo sapiens, UniProt P54132); test: BLM ATPase kinetic analysis; format: biochemical
Procedure, shortened: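 Michaelis–Menten analysis of BLM ATPase activity with and without test compound, replotted as a Lineweaver–Burk double-reciprocal plot. Each point is the mean ± SD of quadruplicate determinations, and the data shown represent three independent experiments.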

BLM = BLM (Homo sapiens, UniProt P54132); test: fluorescence polarization analysis of BLM binding to single-stranded DNA
[3] = system: PSNF5 cells (BLM-complemented GM08505-derived BS cells); test: sister chromatid exchange frequency in BLM-complemented cells; format: cell-based, human; conditions: cells expressing BLM (PSNF5)
[4] = system: PSNG13 cells (BLM-defective GM08505-derived BS cells); test: sister chromatid exchange frequency in BLM-defective cells; format: cell-based, human; conditions: cells lacking BLM (PSNG13)
WRN helicase = conditions: cited from earlier work

BLM helicase, sequence (P54132 whole entry): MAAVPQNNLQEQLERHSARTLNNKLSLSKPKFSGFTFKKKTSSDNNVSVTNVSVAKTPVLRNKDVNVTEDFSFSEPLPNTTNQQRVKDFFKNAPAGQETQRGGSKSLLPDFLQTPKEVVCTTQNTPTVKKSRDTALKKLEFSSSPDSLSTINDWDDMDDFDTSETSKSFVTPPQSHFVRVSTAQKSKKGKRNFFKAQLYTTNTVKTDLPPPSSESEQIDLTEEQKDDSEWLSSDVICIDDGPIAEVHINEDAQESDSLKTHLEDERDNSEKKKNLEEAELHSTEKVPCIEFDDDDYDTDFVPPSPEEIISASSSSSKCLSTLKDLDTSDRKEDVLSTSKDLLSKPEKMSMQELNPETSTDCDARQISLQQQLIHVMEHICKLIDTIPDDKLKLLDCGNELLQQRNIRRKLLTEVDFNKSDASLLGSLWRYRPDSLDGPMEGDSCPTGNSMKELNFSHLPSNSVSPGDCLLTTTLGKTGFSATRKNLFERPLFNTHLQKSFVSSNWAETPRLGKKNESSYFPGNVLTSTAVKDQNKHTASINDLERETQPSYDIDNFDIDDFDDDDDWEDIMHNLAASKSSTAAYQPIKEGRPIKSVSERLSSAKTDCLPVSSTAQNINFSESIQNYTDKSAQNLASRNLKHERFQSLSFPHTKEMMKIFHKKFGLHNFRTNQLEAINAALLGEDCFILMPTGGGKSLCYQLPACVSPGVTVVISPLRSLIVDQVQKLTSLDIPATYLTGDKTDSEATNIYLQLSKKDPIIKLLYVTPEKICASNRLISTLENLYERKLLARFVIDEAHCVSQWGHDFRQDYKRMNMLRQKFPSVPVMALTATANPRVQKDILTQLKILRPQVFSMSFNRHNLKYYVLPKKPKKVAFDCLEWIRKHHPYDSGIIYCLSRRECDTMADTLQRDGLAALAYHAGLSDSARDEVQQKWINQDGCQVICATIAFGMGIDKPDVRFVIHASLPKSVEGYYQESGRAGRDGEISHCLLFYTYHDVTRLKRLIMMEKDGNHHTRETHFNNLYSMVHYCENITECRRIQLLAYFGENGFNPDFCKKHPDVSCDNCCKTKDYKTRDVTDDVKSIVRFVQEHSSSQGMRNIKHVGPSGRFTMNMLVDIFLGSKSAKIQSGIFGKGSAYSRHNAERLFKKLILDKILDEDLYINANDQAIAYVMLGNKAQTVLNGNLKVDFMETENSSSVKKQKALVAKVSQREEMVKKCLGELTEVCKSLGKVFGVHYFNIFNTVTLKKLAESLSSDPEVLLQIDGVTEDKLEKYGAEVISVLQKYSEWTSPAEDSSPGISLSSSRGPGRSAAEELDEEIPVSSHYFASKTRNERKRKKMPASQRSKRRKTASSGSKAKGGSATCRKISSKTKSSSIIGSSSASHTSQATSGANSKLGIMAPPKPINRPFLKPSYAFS
BLM ATPase activity, sequence (P54132 whole entry): as above
BLM, sequence (P54132 whole entry): as above
WRN, sequence (Q14191 whole entry): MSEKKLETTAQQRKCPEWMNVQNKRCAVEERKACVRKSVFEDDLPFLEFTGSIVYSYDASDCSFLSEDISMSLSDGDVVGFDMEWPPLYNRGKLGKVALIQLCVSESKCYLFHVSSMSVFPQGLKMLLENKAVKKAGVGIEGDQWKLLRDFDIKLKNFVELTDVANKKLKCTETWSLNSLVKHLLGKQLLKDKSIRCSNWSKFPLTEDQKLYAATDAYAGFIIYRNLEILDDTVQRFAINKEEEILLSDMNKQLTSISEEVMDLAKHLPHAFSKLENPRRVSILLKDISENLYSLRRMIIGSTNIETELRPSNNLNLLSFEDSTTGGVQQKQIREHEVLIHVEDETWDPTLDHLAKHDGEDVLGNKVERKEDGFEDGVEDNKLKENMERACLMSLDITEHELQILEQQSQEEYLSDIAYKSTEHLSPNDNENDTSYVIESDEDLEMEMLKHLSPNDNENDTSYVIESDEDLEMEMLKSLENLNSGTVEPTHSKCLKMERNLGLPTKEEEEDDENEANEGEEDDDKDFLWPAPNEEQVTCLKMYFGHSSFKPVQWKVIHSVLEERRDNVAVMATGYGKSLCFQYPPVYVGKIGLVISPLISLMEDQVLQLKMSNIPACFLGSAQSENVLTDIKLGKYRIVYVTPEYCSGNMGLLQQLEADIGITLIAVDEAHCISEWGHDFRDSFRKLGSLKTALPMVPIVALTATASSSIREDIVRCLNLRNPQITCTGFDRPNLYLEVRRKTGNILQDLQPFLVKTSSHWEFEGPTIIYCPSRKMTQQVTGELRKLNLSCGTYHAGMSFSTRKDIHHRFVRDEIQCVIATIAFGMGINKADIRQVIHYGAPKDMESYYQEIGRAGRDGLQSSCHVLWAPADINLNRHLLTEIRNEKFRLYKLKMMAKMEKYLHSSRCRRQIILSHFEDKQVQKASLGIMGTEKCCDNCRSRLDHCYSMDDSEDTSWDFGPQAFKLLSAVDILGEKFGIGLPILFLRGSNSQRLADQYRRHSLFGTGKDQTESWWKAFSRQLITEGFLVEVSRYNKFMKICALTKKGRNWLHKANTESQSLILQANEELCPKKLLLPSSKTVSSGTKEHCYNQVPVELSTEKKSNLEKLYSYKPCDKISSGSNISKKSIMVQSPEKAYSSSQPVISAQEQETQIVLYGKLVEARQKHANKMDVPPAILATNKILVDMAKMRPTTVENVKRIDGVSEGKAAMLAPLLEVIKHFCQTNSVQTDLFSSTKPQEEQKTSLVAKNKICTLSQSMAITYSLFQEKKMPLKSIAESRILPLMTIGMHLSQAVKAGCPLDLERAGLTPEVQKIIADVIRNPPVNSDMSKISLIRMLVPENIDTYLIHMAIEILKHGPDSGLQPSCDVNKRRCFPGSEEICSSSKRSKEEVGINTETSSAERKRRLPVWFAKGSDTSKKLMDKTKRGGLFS

| IC50 (BLM) (BLM helicase) | Structure (SMILES) | other results |
| --- | --- | --- |
|  | N#Cc1ccc(NC(=O)Nc2nnc(-c3ccncc3)s2)cc1Br [Compound 24] | solubility (in words) [1]: noticeably diminished aqueous/DMSO solubility |
|  | O=c1c(Nc2ccc(Cl)c(Cl)c2)c(Nc2nnc(-c3ccncc3)s2)c1=O [Compound 7g] | solubility (in words) [1]: not improved over (1) |
| completely inactive | O=C(Nc1ccc(Cl)c(Cl)c1)Nc1ncc(-c2ccncc2)s1 [Compound 6c] |  |
| weakly active or inactive | N=C(Nc1ccc(Cl)c(Cl)c1)Nc1nnc(-c2ccncc2)s1 [Compound 7b] |  |
| loss of activity | O=C(Nc1ccc(Cl)c(Cl)c1)Nc1nnc(-c2ccncc2)o1 [Compound 6d] |  |
|  | N#Cc1cc(NC(=O)Nc2nnc(-c3ccncc3)s2)ccc1Cl [Compound 10] | improvement in potency when 3-Cl is replaced with cyano (BLM helicase; relative to compound 1, BLM gel-based IC50): 4 fold; solubility (in words) [1]: noticeably diminished aqueous/DMSO solubility; also recorded: diminished solubility compared with 33 |
| weakly active or inactive | O=C(Cc1ccc2ccccc2c1)Nc1nnc(-c2ccncc2)s1 [Compound 7c] |  |
|  | O=C(Nc1ccc(F)c(C(F)(F)F)c1)Nc1nnc(-c2ccncc2)s1 [ML216] | induction of sister chromatid exchanges [2]: induce sister chromatid exchanges; antiproliferative activity (BLM-positive cells): selective antiproliferative activity in BLM-positive cells |
| complete loss of activity | CN(C(=O)Nc1ccc2ccccc2c1)c1nnc(-c2ccncc2)s1 [Compound 7h] |  |
| good activity | N#Cc1cc(NC(=O)Nc2nnc(-c3ccncc3)s2)ccc1-c1ccc[nH]1 [Compound 36] |  |
| inactivity | O=C(Nc1ccc(Cl)c(Cl)c1)Nc1nnc(-c2ccccc2)s1 [Compound 4a] |  |
| good activity | O=C(Nc1ccc(-n2ccnc2)c(F)c1)Nc1nnc(-c2ccncc2)s1 [Compound 35] |  |
| drastic loss in activity | O=C(Nc1ccc(Cl)cc1)Nc1nnc(-c2ccncc2)s1 [Compound 8] |  |
|  | N#Cc1cc(NC(=O)Nc2nnc(-c3ccncc3)s2)ccc1Br [Compound 23] | solubility (in words) [1]: noticeably diminished aqueous/DMSO solubility |
| inactivity | O=C(Nc1ccc(Cl)c(Cl)c1)Nc1nnc(-c2ccccn2)s1 [Compound 4b] |  |
| loss of activity | O=C(Nc1ccc(Cl)c(Cl)c1)Nc1ccc(-c2ccncc2)s1 [Compound 6a] |  |
| weakly active or inactive | N#C/N=C(/Nc1ccc(F)c(C(F)(F)F)c1)Nc1nnc(-c2ccncc2)s1 [Compound 7f] |  |
| weakly active or inactive | O=S(=O)(Cc1ccc(Cl)c(Cl)c1)Nc1nnc(-c2ccncc2)s1 [Compound 7e] |  |
|  | CCCOCN1C(=O)C=CC1=O [NSC19630] | WRN helicase inhibition (WRN helicase): small molecule inhibitor of WRN helicase |
| drastic loss in activity | O=C(Nc1ccccc1)Nc1nnc(-c2ccncc2)s1 [Compound 9] |  |

| Structure (SMILES) | IC50 (BLM) (BLM helicase) | other results |
| --- | --- | --- |
| O=C(Nc1nnc(-c2ccncc2)s1)Oc1ccc2ccccc2c1 [Compound 7d] | weakly active or inactive |  |
| N#Cc1cc(NC(=O)Nc2nnc(-c3ccncc3)s2)ccc1-c1cn[nH]c1 [Compound 33] | comparable activity to the probe compound | selectivity for BLM over WRN (WRN): greater than 6 fold; mode of BLM inhibition (BLM ATPase activity; Lineweaver-Burk double reciprocal plot): non-ATP competitive BLM inhibitor; effect on apparent Km of BLM ATPase activity (BLM ATPase activity; single-stranded oligonucleotide as DNA effector): does not affect the apparent Km value; displacement of DNA binding to BLM versus related DNA helicases (BLM): selective displacement of DNA binding to BLM over related DNA helicases; inhibition of BLM binding to single-stranded DNA (BLM): dose-dependent inhibition; induction of SCEs [3]: significant and dose-dependent induction of SCEs; induction of SCEs [4]: no further increase in SCEs |
